Data as given in ChEMBL document CHEMBL5357066, “Development of Novel Membrane Disrupting Lipoguanidine Compounds Sensitizing Gram-Negative Bacteria to Antibiotics” (ACS Med Chem Lett, 2024).
Active and inactive are the calls of the source. The rule behind the calls is not given here.

Legend:
[1] = system: Klebsiella pneumoniae; experiment: Synergistic antibacterial activity against Klebsiella pneumoniae NCTC 13368 assessed as reduction in rifampicin MIC at 8 to 64 microg/ml incubated for overnight by microbroth dilution checkerboard assay; assay type: functional, organism-based; details: dose 8-64 µg/ml
Procedure, shortened: (§1)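 Checkerboard microdilution under MIC conditions (TSB, overnight, 37 °C). Two-fold series of each agent were combined on one plate before bacteria were added, and single-agent MICs were measured on the same plate. FIC = sum of combination MIC/alone MIC for each agent, taken from the most synergistic well. Three independent repeats, mean ± SD. ≤0.5 was taken as strong synergy and 0.5–<1 as weak.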

[2] = system: Escherichia coli; experiment: Potentiation of doxycycline induced antibacterial activity against Escherichia coli NCTC 12923; assay type: functional, organism-based
[3] = system: Pseudomonas aeruginosa; experiment: Synergistic antibacterial activity against Pseudomonas aeruginosa NCTC 13437 assessed as fractional inhibitory concentration index incubated for overnight in presence of rifampicin by microbroth dilution checker board assay; assay type: functional
Procedure, shortened: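 Checkerboard microdilution in Tryptic Soy Broth, run like the MIC assay. Overnight TSB cultures were back-diluted to OD 0.01 and added 1:1 to the combined two-fold series of both agents, then incubated overnight at 37 °C. Growth/no-growth was called at <0.1 OD600. MICs alone were read on the same plates. FIC index came from the most synergistic well; three independent repeats, mean ± SD.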

[4] = system: Cell membrane; experiment: Induction of outer membrane permeabilization in Pseudomonas aeruginosa NCTC 13437 assessed as increase fluorescence intensity by measuring NPN uptake factor measured immediately for 2 hrs by fluorescence based analysis; assay type: subcellular
Procedure, shortened: (§2)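 NPN outer-membrane uptake. Overnight TSB cultures (37 °C, 200 rpm) were subcultured 1:20 for 2 h to mid-log, washed, and resuspended in 5 mM HEPES with 5 mM glucose, pH 7.2. Cells were mixed with assay buffer containing 10 µM NPN, then with compound, polymyxin B (positive control) or buffer. Fluorescence (ex 350, em 420 nm) was monitored immediately for 2 h.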

[5] = system: Acinetobacter baumannii; experiment: Synergistic antibacterial activity against Acinetobacter baumannii AYE assessed as reduction in rifampicin MIC at 32 microg/ml incubated for overnight by microbroth dilution checkerboard assay; assay type: functional, organism-based; details: dose 32.0 µg/ml; procedure, shortened: as §1
[6] = system: Cell membrane; experiment: Induction of outer membrane permeabilization in Escherichia coli NCTC 12923 assessed as increase fluorescence intensity by measuring NPN uptake factor measured immediately for 2 hrs by fluorescence based analysis; assay type: subcellular; procedure, shortened: as §2
[7] = system: Pseudomonas aeruginosa; experiment: Potentiation of doxycycline induced antibacterial activity against Pseudomonas aeruginosa NCTC 13437; assay type: functional, organism-based
[8] = system: Klebsiella pneumoniae; experiment: Synergistic antibacterial activity against Klebsiella pneumoniae NCTC 13368 assessed as fractional inhibitory concentration index incubated for overnight in presence of rifampicin by microbroth dilution checker board assay; assay type: functional; procedure, shortened: as §1
[9] = system: Cell membrane; experiment: Induction of outer membrane permeabilization in Klebsiella pneumoniae NCTC 13368 assessed as increase fluorescence intensity by measuring NPN uptake factor measured immediately for 2 hrs by fluorescence based analysis; assay type: subcellular; procedure, shortened: as §2
[10] = system: Klebsiella pneumoniae; experiment: Potentiation of doxycycline induced antibacterial activity against Klebsiella pneumoniae M6; assay type: functional, organism-based
[11] = system: Cell membrane; experiment: Induction of outer membrane permeabilization in Pseudomonas aeruginosa PAO1 assessed as increase fluorescence intensity by measuring NPN uptake factor measured immediately for 2 hrs by fluorescence based analysis; assay type: subcellular; procedure, shortened: as §2
[12] = system: Pseudomonas aeruginosa; experiment: Potentiation of doxycycline induced antibacterial activity against Pseudomonas aeruginosa PAO1; assay type: functional, organism-based
[13] = system: Klebsiella pneumoniae; experiment: Synergistic antibacterial activity against Klebsiella pneumoniae M6 assessed as reduction in rifampicin MIC at 8 to 32 microg/ml incubated for overnight by microbroth dilution checkerboard assay; assay type: functional, organism-based; details: dose 8-32 µg/ml
Procedure, shortened: (§3)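 Broth microdilution in Tryptic Soy Broth, with rifampicin in a 2-fold dilution series combined with the second agent. Bacteria were grown overnight in TSB, back-diluted, then incubated with the compounds overnight at 37 °C. MIC was taken as the lowest concentration with no visible growth (<0.1 OD600).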

[14] = system: Cell membrane; experiment: Induction of outer membrane permeabilization in Acinetobacter baumannii ATCC 17978 assessed as increase fluorescence intensity by measuring NPN uptake factor measured immediately for 2 hrs by fluorescence based analysis; assay type: subcellular; procedure, shortened: as §2
[15] = system: Pseudomonas aeruginosa; experiment: Synergistic antibacterial activity against Pseudomonas aeruginosa PAO1 assessed as reduction in rifampicin MIC at 8 to 32 microg/ml incubated for overnight by microbroth dilution checkerboard assay; assay type: functional, organism-based; details: dose 8-32 µg/ml; procedure, shortened: as §3
[16] = system: Klebsiella pneumoniae; experiment: Potentiation of doxycycline induced antibacterial activity against Klebsiella pneumoniae NCTC 13368; assay type: functional, organism-based
[17] = Toxicity in Galleria mellonella larvae assessed as reduction in animal survival at 10 to 50 mg/kg measured for 120 hrs; assay type: organism-based; details: in vivo, dose 10-50 mg/kg
Procedure, shortened: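 Wax moth larvae, assumed 300 mg mean weight with 50 µL haemolymph, 10 per group. Each was injected via the front proleg with 10 µL of compound at 50, 20 or 10 mg/kg, or PBS only. Larvae were held at 37 °C for 5 days and scored live/dead every 24 h; dead meant no response to physical stimuli.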

[18] = system: Acinetobacter baumannii; experiment: Synergistic antibacterial activity against Acinetobacter baumannii ATCC 17978 assessed as reduction in rifampicin MIC at 32 microg/ml incubated for overnight by microbroth dilution checkerboard assay; assay type: functional, organism-based; details: dose 32.0 µg/ml; procedure, shortened: as §1
[19] = system: Cell membrane; experiment: Induction of outer membrane permeabilization in Acinetobacter baumannii AYE assessed as increase fluorescence intensity by measuring NPN uptake factor measured immediately for 2 hrs by fluorescence based analysis; assay type: subcellular; procedure, shortened: as §2

Q: With `CCCCCCCCCCNC(=N)NCCCCN` as the molecule, how does the Activity [1] read?
A: Active

Q: And the Activity [2]?
A: Active

Q: And the “fractional inhibitory concentration index (FICI)” value [3]?
A: 0.15

Q: And the Activity [4]?
A: > 1

Q: What about the Activity [5] of the same molecule?
A: Active

Q: What about the Activity [6] of the same molecule?
A: > 1

Q: And the Activity [7]?
A: Active

Q: And the “fractional inhibitory concentration index (FICI)” value [8]?
A: 0.1

Q: What about the Activity [9] of the same molecule?
A: > 1

Q: What about the Activity [10] of the same molecule?
A: Active

Q: And the Activity [11]?
A: > 1

Q: What about the Activity [12] of the same molecule?
A: Active

Q: And the Activity [13]?
A: Active

Q: What about the Activity [14] of the same molecule?
A: > 1

Q: What about the Activity [15] of the same molecule?
A: Active

Q: What about the Activity [16] of the same molecule?
A: Active

Q: What about the Activity [17] of the same molecule?
A: Non-Toxic

Q: What about the Activity [18] of the same molecule?
A: Active

Q: And the Activity [19]?
A: > 1
